PMC3487391 (Journal of medicinal chemistry, 2011)

Assays:
LNCaP cells = assay: Cell viability by Cell Titer-Glo; type: cell-based; conditions: at concentrations that impacted the luciferase assay
Summary of the method: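 LNCaP cells are grown in phenol-red-free RPMI1640 with 10% charcoal-stripped FCS and transfected with PSA(ARE)-LUC and CMV-Renilla. After 12 h they are treated with 20 nM DHT plus increasing concentrations of test compound. After 42–44 h, cells are washed twice with PBS and harvested, and 1/6 of them is assayed with CellTiter-Glo luminescent reagent for ATP-based viability.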

G9a = target: T1, G9a (Homo sapiens, UniProt Q96KQ7); assay: In vitro methylation fluorograph, G9a with H3 as substrate; type: biochemical; conditions: compound at 100 μM
T1 sequence (Q96KQ7 1-1210): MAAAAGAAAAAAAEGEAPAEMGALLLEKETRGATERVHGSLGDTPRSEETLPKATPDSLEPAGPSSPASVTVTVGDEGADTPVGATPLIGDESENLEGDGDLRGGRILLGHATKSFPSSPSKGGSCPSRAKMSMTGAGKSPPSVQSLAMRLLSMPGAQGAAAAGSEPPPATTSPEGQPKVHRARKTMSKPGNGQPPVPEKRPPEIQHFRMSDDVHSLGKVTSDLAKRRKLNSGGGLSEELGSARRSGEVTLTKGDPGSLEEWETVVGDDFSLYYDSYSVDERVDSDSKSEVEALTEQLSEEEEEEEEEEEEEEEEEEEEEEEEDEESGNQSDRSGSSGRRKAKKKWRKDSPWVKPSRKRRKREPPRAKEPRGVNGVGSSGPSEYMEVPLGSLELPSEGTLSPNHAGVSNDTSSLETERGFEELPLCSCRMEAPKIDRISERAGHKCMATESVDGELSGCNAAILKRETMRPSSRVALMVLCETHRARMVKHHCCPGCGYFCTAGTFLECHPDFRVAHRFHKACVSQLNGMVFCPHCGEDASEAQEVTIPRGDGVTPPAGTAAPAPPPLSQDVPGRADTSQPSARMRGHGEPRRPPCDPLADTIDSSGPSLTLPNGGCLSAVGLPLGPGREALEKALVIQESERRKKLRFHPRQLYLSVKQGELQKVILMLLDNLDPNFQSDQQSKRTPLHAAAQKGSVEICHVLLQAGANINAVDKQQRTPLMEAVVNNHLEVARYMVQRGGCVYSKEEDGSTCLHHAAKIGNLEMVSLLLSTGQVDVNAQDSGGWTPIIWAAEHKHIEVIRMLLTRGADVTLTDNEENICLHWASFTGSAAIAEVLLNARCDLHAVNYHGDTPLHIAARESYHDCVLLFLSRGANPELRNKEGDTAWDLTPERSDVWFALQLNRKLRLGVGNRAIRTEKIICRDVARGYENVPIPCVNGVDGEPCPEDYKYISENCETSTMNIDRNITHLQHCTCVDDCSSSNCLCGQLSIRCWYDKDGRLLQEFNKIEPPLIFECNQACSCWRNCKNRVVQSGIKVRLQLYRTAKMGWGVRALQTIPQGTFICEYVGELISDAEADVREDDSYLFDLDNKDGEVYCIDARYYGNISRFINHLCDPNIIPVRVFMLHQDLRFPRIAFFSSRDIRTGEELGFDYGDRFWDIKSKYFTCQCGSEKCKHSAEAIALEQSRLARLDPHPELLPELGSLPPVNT
Summary of the method: (§1)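 Recombinant enzyme (0.1–0.2 μM) and substrate (0.5–1.5 μM) are incubated with [methyl-³H]AdoMet (85 Ci/mmol) in PBS pH 7.4. Test compound is present at 100 μM. Reactions run 90 min at 30 °C, are resolved by SDS/PAGE and transferred to PVDF. The membrane is sprayed with Enhance and exposed to film overnight. Substrate bands are located by Ponceau S, excised and counted (dpm) for graphic depiction.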

DOTL1 = DOTL1 (Homo sapiens, UniProt Q8TEK3); assay: In vitro methylation fluorograph, DOTL1 with nucleosome as substrate; type: biochemical; conditions: compound at 100 μM
Sequence of DOTL1 (Q8TEK3 whole entry): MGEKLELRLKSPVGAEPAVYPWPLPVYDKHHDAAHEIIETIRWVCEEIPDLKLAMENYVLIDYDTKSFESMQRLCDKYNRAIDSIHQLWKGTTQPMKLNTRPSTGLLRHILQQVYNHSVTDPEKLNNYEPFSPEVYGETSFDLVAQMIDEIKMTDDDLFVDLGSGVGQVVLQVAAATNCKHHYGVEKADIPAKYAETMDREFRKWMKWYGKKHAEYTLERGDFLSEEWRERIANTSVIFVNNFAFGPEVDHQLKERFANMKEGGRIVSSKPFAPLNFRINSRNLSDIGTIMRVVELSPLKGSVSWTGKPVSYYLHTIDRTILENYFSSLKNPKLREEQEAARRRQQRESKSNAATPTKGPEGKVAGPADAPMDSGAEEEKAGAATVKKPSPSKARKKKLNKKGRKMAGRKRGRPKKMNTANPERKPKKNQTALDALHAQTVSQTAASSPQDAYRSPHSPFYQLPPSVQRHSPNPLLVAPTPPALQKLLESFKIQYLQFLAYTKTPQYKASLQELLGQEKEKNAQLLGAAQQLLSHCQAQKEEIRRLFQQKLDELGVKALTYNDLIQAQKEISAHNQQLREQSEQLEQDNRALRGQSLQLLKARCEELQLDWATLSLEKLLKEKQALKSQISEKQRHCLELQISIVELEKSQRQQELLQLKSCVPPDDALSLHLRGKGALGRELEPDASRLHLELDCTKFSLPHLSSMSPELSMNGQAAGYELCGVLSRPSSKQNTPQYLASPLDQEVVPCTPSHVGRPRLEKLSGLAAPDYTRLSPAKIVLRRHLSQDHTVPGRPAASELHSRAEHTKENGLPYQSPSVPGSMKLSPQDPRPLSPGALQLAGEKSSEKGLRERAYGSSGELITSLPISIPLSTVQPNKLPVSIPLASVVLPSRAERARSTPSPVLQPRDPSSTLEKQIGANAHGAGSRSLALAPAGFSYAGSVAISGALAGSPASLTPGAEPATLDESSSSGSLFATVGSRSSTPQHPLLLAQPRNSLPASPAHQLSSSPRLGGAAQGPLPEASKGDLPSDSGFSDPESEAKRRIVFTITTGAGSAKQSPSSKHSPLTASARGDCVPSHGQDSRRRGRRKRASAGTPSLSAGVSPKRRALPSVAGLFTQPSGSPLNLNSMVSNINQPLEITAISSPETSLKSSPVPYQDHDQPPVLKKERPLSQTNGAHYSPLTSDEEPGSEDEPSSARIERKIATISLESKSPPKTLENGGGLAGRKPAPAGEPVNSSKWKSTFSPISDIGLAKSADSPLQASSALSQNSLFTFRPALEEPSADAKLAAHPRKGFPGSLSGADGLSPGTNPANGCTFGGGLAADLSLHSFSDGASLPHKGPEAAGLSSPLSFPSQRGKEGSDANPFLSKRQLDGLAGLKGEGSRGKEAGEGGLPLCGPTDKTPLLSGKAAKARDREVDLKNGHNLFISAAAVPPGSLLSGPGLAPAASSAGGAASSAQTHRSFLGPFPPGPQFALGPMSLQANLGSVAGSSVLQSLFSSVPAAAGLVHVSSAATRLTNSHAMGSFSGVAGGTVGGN
Summary of the method: as §1

Suv39H1 = target: T2, Suv39H1 (Homo sapiens, UniProt O43463); assay: In vitro methylation fluorograph, Suv39H1 with H3 as substrate; type: biochemical; conditions: compound at 100 μM
T2 sequence (O43463 1-412): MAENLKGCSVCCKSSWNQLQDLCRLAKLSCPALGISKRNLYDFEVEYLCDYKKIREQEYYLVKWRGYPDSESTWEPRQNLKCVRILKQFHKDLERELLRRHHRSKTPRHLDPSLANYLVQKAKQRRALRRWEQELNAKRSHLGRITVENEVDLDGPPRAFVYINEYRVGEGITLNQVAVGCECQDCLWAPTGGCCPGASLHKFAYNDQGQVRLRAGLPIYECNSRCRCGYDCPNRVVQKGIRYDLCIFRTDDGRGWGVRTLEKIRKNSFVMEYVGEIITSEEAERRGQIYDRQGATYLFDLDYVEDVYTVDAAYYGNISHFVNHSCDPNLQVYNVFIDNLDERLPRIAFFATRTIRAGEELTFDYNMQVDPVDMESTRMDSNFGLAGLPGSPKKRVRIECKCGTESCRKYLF
Summary of the method: as §1

CARM1 [1] = target: T3, CARM1 (Homo sapiens, UniProt Q86X55); type: biochemical; conditions: compound at 100 μM; substrates PABP1, CA150, SmB, histone H3
T3 sequence (Q86X55 1-608): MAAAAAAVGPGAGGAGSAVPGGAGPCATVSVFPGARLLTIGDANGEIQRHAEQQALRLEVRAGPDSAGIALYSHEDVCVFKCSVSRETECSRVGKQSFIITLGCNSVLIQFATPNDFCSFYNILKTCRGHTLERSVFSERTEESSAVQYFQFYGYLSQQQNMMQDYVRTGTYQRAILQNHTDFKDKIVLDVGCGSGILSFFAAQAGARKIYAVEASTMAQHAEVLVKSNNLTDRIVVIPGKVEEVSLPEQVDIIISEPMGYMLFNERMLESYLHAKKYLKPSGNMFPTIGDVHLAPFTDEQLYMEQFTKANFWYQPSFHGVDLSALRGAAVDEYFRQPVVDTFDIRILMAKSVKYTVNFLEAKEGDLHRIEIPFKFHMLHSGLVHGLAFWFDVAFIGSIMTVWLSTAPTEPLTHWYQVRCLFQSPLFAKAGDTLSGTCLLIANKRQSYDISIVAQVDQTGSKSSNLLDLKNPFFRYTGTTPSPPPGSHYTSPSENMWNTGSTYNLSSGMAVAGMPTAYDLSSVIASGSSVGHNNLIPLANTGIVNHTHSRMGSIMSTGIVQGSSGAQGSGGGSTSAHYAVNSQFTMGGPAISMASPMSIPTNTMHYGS
Summary of the method: as §1

[2] = test system: Flag-PABP1 methylation in HEK293 cells; assay: Tetracycline-inducible Flag-PABP1 methylation reporter system in HEK293 cells; type: cell-based, human; conditions: tetracycline-induced Flag-PABP1, methyl-specific PABP1 antibody
Summary of the method: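 HEK293 cells engineered with a tetracycline-controlled TetR repressor carry tetO-regulated Flag-PABP1. Tetracycline is added with test compound to induce Flag-PABP1. Lysates are resolved by SDS-PAGE, where Flag-PABP1 migrates slower than endogenous PABP1. Its methylation is detected by immunoblot with an in-house methyl-specific PABP1 antibody.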

PRMT3 = PRMT3 (Homo sapiens, UniProt O60678); assay: In vitro methylation fluorograph, PRMT3 with NPL3 and rpS2 as substrates; type: biochemical; conditions: compound at 100 μM
Sequence of PRMT3 (O60678 whole entry, species assumed): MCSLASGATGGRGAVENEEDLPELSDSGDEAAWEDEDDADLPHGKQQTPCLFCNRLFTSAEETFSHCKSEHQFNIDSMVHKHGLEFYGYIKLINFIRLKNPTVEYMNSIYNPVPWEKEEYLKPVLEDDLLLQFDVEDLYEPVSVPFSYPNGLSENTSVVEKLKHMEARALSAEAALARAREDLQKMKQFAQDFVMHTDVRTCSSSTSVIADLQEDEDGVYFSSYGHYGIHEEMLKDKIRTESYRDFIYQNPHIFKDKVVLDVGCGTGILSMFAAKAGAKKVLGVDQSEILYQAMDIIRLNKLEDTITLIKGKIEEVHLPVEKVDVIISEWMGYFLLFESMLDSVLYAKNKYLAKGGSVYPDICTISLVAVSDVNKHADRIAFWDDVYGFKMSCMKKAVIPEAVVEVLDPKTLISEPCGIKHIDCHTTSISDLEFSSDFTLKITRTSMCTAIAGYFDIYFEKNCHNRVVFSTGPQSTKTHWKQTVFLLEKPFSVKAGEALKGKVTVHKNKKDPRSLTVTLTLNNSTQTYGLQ
Summary of the method: as §1

CARM1 [3] = target: T3, CARM1; assay: In vitro methylation assay, CARM1 with PABP1 as substrate; type: biochemical; conditions: for effect against PABP1 methylation by CARM1 (fluorograph): compound at 20 μM
SET7 = target: T4, SET7 (Homo sapiens, UniProt Q8WTS6); assay: In vitro methylation assay, SET7 with histone H3 as substrate; type: biochemical; conditions: compound at 100 μM
T4 sequence (Q8WTS6 1-366): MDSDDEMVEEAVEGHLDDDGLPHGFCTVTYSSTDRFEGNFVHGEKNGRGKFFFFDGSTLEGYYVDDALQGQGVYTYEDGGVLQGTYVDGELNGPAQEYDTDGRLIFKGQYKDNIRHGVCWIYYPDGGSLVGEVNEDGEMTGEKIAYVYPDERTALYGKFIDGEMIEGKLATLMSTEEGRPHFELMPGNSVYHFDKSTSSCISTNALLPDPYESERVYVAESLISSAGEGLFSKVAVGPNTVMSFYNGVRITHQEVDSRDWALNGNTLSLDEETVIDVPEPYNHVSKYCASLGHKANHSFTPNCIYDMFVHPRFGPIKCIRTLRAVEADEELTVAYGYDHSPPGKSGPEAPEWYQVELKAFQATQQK

PRMT5 = PRMT5 (Homo sapiens, UniProt O14744); assay: In vitro methylation fluorograph, PRMT5 with histone H4 as substrate; type: biochemical; conditions: compound at 100 μM
Sequence of PRMT5 (O14744 whole entry, species assumed): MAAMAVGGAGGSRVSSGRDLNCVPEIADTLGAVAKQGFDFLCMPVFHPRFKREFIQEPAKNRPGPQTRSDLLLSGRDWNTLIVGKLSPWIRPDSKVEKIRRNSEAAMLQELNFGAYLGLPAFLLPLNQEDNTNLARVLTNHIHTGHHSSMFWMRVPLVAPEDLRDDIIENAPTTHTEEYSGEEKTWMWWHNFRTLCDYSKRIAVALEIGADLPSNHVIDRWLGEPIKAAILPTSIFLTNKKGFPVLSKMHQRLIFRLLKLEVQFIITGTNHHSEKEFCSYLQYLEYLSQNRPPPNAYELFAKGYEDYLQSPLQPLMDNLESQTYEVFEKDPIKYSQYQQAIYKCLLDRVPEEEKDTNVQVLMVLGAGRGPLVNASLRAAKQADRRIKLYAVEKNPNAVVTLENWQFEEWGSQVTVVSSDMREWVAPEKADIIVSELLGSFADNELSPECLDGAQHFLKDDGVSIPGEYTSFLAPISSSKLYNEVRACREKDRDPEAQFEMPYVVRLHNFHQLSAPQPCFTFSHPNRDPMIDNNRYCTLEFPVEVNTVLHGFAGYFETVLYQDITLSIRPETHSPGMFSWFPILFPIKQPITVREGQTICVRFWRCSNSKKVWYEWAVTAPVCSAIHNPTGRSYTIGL
Summary of the method: as §1

[4] = test system: PSA promoter in LNCaP cells; assay: PSA luciferase assay in LNCaP cells; type: cell-based, human; conditions: two days, relative to CMV-Renilla control
Summary of the method: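 LNCaP cells are grown in phenol-red-free RPMI1640 with 10% charcoal-stripped FCS and seeded ~20 h before Lipofectamine transfection with 300 ng PSA(ARE)-LUC and 2 ng humanized CMV-Renilla. After 12 h, cells receive 20 nM DHT plus test compound at increasing concentrations. After 42–44 h, 5/6 of the washed, harvested cells go to a dual luciferase assay, normalised to Renilla. Values are mean ± SD of triplicates.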

Compound	effects on cell viability (LNCaP cells)	activity against G9a (fluorograph) (G9a)	activity against DOTL1 (fluorograph) (DOTL1)	activity against Suv39H1 (fluorograph) (Suv39H1)	inhibition of CARM1 activity on various substrates (fluorograph) (CARM1 [1])	inhibition of Flag-PABP1 methylation [2]	inhibition of PRMT3 (fluorograph) (PRMT3)	enzyme preference of inhibition (in words) (CARM1 [3]; series 7a-m, IC50 determination vs PRMT1, CARM1, SET7 (Table S1))	activity against SET7 (fluorograph) (SET7)	effect against PABP1 methylation by CARM1 (fluorograph) (CARM1 [3])	inhibition of PRMT5 (fluorograph) (PRMT5)	concentration effective on PSA reporter activity [4] [µM]
O=C1/C(=C/c2ccc(O)c(Br)c2)CN(Cc2ccccc2)C/C1=C\c1ccc(O)c(Br)c1 [7g, 1-benzyl-3,5-bis(3-bromo-4-hydroxybenzylidene) piperidin-4-one]	no or little effects	No significant activity	No significant activity	No significant activity	strongly inhibited	able to inhibit	able to inhibit to some extent	preferably inhibited CARM1	No significant activity			
Cc1ccc(CN2C/C(=C\c3ccc(O)c(Br)c3)C(=O)/C(=C/c3ccc(O)c(Br)c3)C2)cc1 [8c]										no effect		
O=C1/C(=C/c2ccc(O)c(Br)c2)CN(Cc2cccc(Cl)c2)C/C1=C\c1ccc(O)c(Br)c1 [8e]		No significant activity	No significant activity	No significant activity	strongly inhibited	only 7g was able to inhibit	able to inhibit to some extent		No significant activity		high inhibition	
O=C1/C(=C/c2ccc(O)c(Br)c2)CN(CCCc2ccccc2)C/C1=C\c1ccc(O)c(Br)c1 [8k]										no effect		
O=C1/C(=C/c2ccc(O)c(Br)c2)CN(CC(=O)c2ccccc2)C/C1=C\c1ccc(O)c(Br)c1 [8l]	no or little effects	No significant activity	No significant activity	No significant activity	strongly inhibited	only 7g was able to inhibit			No significant activity		high inhibition	30
